Assay [1] relates to Schistosoma mansoni. Briefly: Antischistosomal activity against adult Schistosoma mansoni assessed as decreased motility at 20 uM incubated for 48 hrs by inverted microscope analysis relative to control. It counts as functional. Also on record: scale not given: the % may be the effect or the level left. The method in brief: (§1)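 Paired adult worms were cultured in RPMI/10% FBS with antibiotics at 37°C, 5% CO2, with GSK343 or 0.1% DMSO. They were viewed by inverted microscope at 3, 6, 12, 24 and 48 h. Motility was scored on a 0–3 scale (3 full movement, 1.5 partial or immobile but alive, 0 dead); death meant no movement over more than 2 min. Pairing was recorded. Three experiments, each with 10 pairs; mean ± SD.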

Assay [2] concerns Schistosoma mansoni. The experiment in a line: Antischistosomal activity against adult Schistosoma mansoni assessed as decreased motility incubated for 24 hrs by inverted microscope analysis relative to control. It counts as functional. Details: scale not given: the % may be the effect or the level left. The procedure, abridged: as §1
In assay [3] the test system is Schistosoma mansoni. The experiment in a line: Antischistosomal activity against adult Schistosoma mansoni assessed as reduction in pairing of couples at 20 uM incubated for 48 hrs by inverted microscope analysis relative to control. It counts as functional. Also on record: scale not given: the % may be the effect or the level left. The procedure, abridged:
as §1

The subject of assay [4] is Schistosoma mansoni. Briefly: Cytotoxicity against adult Schistosoma mansoni assessed as reduction in ATP quantification at 50 uM incubated for 48 hrs by CellTiter-Glo Luminescent assay relative to control. Format: functional. Also on record: scale not given: the % may be the effect or the level left. The method in brief:
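Worm pairs in supplemented RPMI (10% FBS, 37°C, 5% CO2) exposed 48 h to compound or 0.1% DMSO. ATP measured by luminescence in freshly lysed worms and expressed as % of vehicle signal; three replicate experiments, 10 pairs each, mean ± SD.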
For orientation: Cellular ATP, detected with luciferase, serves as a proxy for viable cell number.

Assay [5] deals with Schistosoma mansoni. The experiment in a line: Antischistosomal activity against adult male Schistosoma mansoni assessed as presence of deep chasms between the dorsal tubercles at 20 uM incubated for 48 hrs by scanning electron microscopy analysis. Format: functional, organism-based. The method in brief:
(§2)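 Adult couples were taken by perfusion into supplemented RPMI, one couple per well, and adapted 2 h at 37°C, 5% CO2. They were exposed to 20 μM GSK343 or 0.1% DMSO for 24 and 48 h. Fixation used modified Karnovsky with osmium post-fix, followed by ethanol dehydration, critical-point drying, gold sputtering and scanning electron microscopy of tegument surfaces.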

The test system of assay [6] is Schistosoma mansoni. Briefly: Antischistosomal activity against adult female Schistosoma mansoni assessed as damaged tegument in anterior region at 20 uM incubated for 48 hrs by scanning electron microscopy analysis. It counts as functional, organism-based. The method in brief: as §2
Assay [7] relates to Schistosoma mansoni. Briefly: Antischistosomal activity against adult female Schistosoma mansoni assessed as decrease in number of eggs laid at 20 uM incubated for 24 to 48 hrs by […] analysis relative to control. Format: functional. Details: scale not given: the % may be the effect or the level left. As to conditions: time 24-48 hrs.
Assay [8] concerns Schistosoma mansoni. Briefly: Antischistosomal activity against adult female Schistosoma mansoni assessed as reduction in area dimension of egg at 20 uM incubated for 24 to 48 hrs by scanning electron microscopy analysis relative to control. As to conditions: time 24-48 hrs. It counts as functional. Details: scale not given: the % may be the effect or the level left. The procedure, abridged: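 Eggs released by couples kept 24 or 48 h with 20 μM GSK343 or 0.1% DMSO in supplemented RPMI were fixed in modified Karnovsky with osmium post-fix. They were dehydrated, critical-point dried, gold-coated and imaged by SEM; total egg area dimension was measured.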

For assay [9], the system named is Schistosoma mansoni. The experiment in a line: Antischistosomal activity against Schistosoma mansoni assessed as increased length of schistosomula at 20 uM incubated for 24 to 48 hrs by scanning electron microscopy analysis. It counts as functional. As to conditions: time 24-48 hrs. The method in brief: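 Newly transformed schistosomula were held 16 h in M169 with 2% FBS, serotonin, hypoxanthine, hydrocortisone, triiodothyronine and antibiotics at 37°C, 5% CO2, at 2,000 per well. They were then exposed to 20 μM GSK343 or 0.1% DMSO for 24 and 48 h. Fixation was modified Karnovsky (pH 7.4) with 1% osmium post-fix, then ethanol dehydration, critical-point drying, gold coating and SEM. Lengths came from three experiments, each with 20 schistosomula.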

The test system of assay [10] is Schistosoma mansoni. The experiment in a line: Antischistosomal activity against Schistosoma mansoni assessed as decreased H3K27me3 level in schistosomula at 20 uM incubated for 48 hrs by Western blotting analysis. It counts as functional, organism-based. The method in brief:
(§3)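 About 10,000 schistosomula were treated 48 h with 20 μM GSK343 or vehicle, then sonicated in Triton X-100 lysis buffer with PMSF and protease inhibitors. Supernatant nuclear extract (BCA-quantified, 10 μg) was run on 15% SDS-PAGE and blotted to nitrocellulose. Blots were probed with mark-specific monoclonal antibodies, then IRDye secondaries; infrared imaging was used and signals were normalized to total H3. t-test.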

Assay [11] has as its system Schistosoma mansoni. The experiment in a line: Antischistosomal activity against Schistosoma mansoni assessed as increased H3K27ac level in schistosomula at 20 uM incubated for 48 hrs by Western blotting analysis. Format: functional, organism-based. The method in brief: as §3
For orientation: A western blot detects proteins with antibodies after separation by electrophoresis.

In assay [12] the test system is Schistosoma mansoni. Briefly: Antischistosomal activity against Schistosoma mansoni assessed as increased H3K27me1 level in schistosomula at 20 uM incubated for 48 hrs by Western blotting analysis. Format: functional, organism-based. The procedure, abridged: as §3
The subject of assay [13] is Schistosoma mansoni. The experiment in a line: Antischistosomal activity against female Schistosoma mansoni assessed as down-regulated p48 mRNA level at 20 uM incubated for 48 hrs by RT-qPCR analysis. It counts as functional, organism-based.
Assay [14] has as its system Schistosoma mansoni. Briefly: Antischistosomal activity against female Schistosoma mansoni assessed as down-regulated ESP mRNA level at 20 uM incubated for 48 hrs by RT-qPCR analysis. Format: functional, organism-based. The procedure, abridged:
(§4)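 Schistosomula (supplemented M169) or adult worms (supplemented RPMI) were treated 48 h with 20 μM GSK343 or 0.1% DMSO at 37°C, 5% CO2. qPCR normalizer genes were chosen from RNA-seq data as those with TPM >1 and a treated/control ratio of 0.9–1.1 that were not differentially expressed. Relative expression was calculated by comparative Ct; significance by t-test.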
For orientation: Quantitative PCR measures a nucleic acid by following its amplification.

Assay [15] deals with Schistosoma mansoni. The experiment in a line: Antischistosomal activity against female Schistosoma mansoni assessed as down-regulated Tyrosinase 1 mRNA level at 20 uM incubated for 48 hrs by RT-qPCR analysis. Format: functional, organism-based. The method in brief:
as §4

For assay [16], the system named is Schistosoma mansoni. The experiment in a line: Antischistosomal activity against female Schistosoma mansoni assessed as down-regulated Tyrosinase 2 mRNA level at 20 uM incubated for 48 hrs by RT-qPCR analysis. Format: functional, organism-based. The procedure, abridged: as §4
Assay [17] relates to Schistosoma mansoni. The experiment in a line: Antischistosomal activity against female Schistosoma mansoni assessed as down-regulated EEFB1 mRNA level at 20 uM incubated for 48 hrs by RT-qPCR analysis. Format: functional, organism-based. The method in brief:
as §4

For assay [18], the system named is Schistosoma mansoni. The experiment in a line: Antischistosomal activity against Schistosoma mansoni assessed as down-regulated MEG-4 mRNA level in schistosomula at 20 uM incubated for 48 hrs by RT-qPCR analysis. It counts as functional, organism-based. The method in brief: as §4
Assay [19] has as its system Schistosoma mansoni. Briefly: Antischistosomal activity against Schistosoma mansoni assessed as down-regulated Val7 mRNA level in schistosomula at 20 uM incubated for 48 hrs by RT-qPCR analysis. It counts as functional, organism-based. The procedure, abridged: as §4
The test system of assay [20] is Schistosoma mansoni. Briefly: Antischistosomal activity against Schistosoma mansoni assessed as down-regulated LDL receptor mRNA level in schistosomula at 20 uM incubated for 48 hrs by RT-qPCR analysis. It counts as functional, organism-based. The procedure, abridged: as §4
The test system of assay [21] is Schistosoma mansoni. The experiment in a line: Antischistosomal activity against Schistosoma mansoni assessed as down-regulated FA binding protein mRNA level in schistosomula at 20 uM incubated for 48 hrs by RT-qPCR analysis. Format: functional, organism-based. The procedure, abridged:
as §4

Assay [22] concerns Schistosoma mansoni. The experiment in a line: Antischistosomal activity against Schistosoma mansoni assessed as down-regulated Glucose transport protein mRNA level in schistosomula at 20 uM incubated for 48 hrs by RT-qPCR analysis. Format: functional, organism-based. The procedure, abridged: as §4
For assay [23], the system named is Schistosoma mansoni. Briefly: Cytotoxicity against Schistosoma mansoni assessed as decrease in viability at 20 uM incubated for 2 days relative to control. As to conditions: time 2 day.

Results on one molecule are retold here after ChEMBL document CHEMBL5715959, “Inhibition of histone methyltransferase EZH2 in Schistosoma mansoni in vitro by GSK343 reduces egg laying and decreases the expression of genes implicated in DNA replication and noncoding RNA metabolism” (2018).

The source made the active and inactive calls. The calls are words filed in the database; no cut-off is given here.

On to `CCCc1cc(C)[nH]c(=O)c1CNC(=O)c1cc(-c2ccnc(N3CCN(C)CC3)c2)cc2c1cnn2C(C)C`, for which the Activity with Schistosoma mansoni [1] is reported as approximately 40%; in the assay on Schistosoma mansoni [2], 50%; in the assay on Schistosoma mansoni [3] it was approximately 50%; with Schistosoma mansoni [4] it was less than 20%; in the assay on Schistosoma mansoni [7], 40%; in the assay on Schistosoma mansoni [8], 30%. Moreover, the Activity in the assay with Schistosoma mansoni [23] was less than 20%. Moreover, the outcome in the assay on Schistosoma mansoni [5], in the assay with Schistosoma mansoni [6], in the assay on Schistosoma mansoni [10], in the assay with Schistosoma mansoni [11], in the assay with Schistosoma mansoni [12] and in the assay on Schistosoma mansoni [13] was Active. Besides, the result with Schistosoma mansoni [14], in the assay with Schistosoma mansoni [15], in the assay with Schistosoma mansoni [16], in the assay with Schistosoma mansoni [17], with Schistosoma mansoni [18] and in the assay on Schistosoma mansoni [19] was Active. Besides, the outcome in the assay on Schistosoma mansoni [20], in the assay with Schistosoma mansoni [21] and with Schistosoma mansoni [22] was Active. In addition, the “fold change (FC)” value with Schistosoma mansoni [9] is reported as 1.1.
